Results on 5 molecules are retold here after ChEMBL document CHEMBL1138564, “Microwave-induced synthesis and anti-microbial activities of 7,10,11,12-tetrahydrobenzo[c]acridin-8(9H)-one derivatives” (2009).

Experiment [1] concerns Aspergillus flavus. Kind of experiment: Antimicrobial activity against Aspergillus flavus NCIM 902 at 500 ug/disk after 72 hrs by disk diffusion method. In kind it is functional. Conditions: NCIM 902, 72 h, read-out: DIZ. In a few lines:
(§1)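 Disc diffusion on Sabouraud's dextrose agar. 100 µl of fungal suspension at 10⁶ CFU/ml is spread on the plate. Discs carry test compounds at two loadings in DMSO; DMSO alone is the negative control. Clotrimazole disc is the positive reference. Plates are incubated at 27 °C for 72 h, and the zone of inhibition diameter is measured.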
In general terms: In agar diffusion tests the substance spreads into inoculated agar from a disc or well.

Experiment [2] concerns Aspergillus niger. Kind of experiment: Antimicrobial activity against Aspergillus niger NCIM 1196 at 500 ug/disk after 72 hrs by disk diffusion method.
The test system of experiment [3] is Bacillus cereus. Kind of experiment: Antimicrobial activity against Bacillus cereus NCIM 2155 after 24 hrs by serial dilution method. It counts as functional. The note with it: NCIM 2155, 24 h. In a few lines: (§2)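 Broth dilution MIC in nutrient broth, run only for organisms found sensitive in disc diffusion. Compounds are two-fold serially diluted in 1 ml sterile broth per tube, spanning 3.9 to 1000. Inoculated tubes are incubated at 37 °C for 24 h.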

Experiment [4] has as its system Escherichia coli. Briefly: Antimicrobial activity against Escherichia coli NCIM 2065 at 500 ug/disk after 24 hrs by disk diffusion method. The note with it: NCIM 2065, 24 h, read-out: DIZ. It counts as functional. In a few lines:
(§3)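 Disc diffusion on Mueller–Hinton agar. 100 µl of bacterial suspension at 10⁸ CFU/ml is spread on the plate. Discs carry test compounds at two loadings, dissolved in DMSO; DMSO alone serves as negative control. Ofloxacin disc is the positive reference. Plates are incubated at 37 °C for 24 h, and the inhibition zone diameter is measured.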

Experiment [5] has as its system Aspergillus niger. Briefly: Antimicrobial activity against Aspergillus niger NCIM 902 after 72 hrs by serial dilution method. In kind it is functional. Conditions: NCIM 1196, 72 h, in the assay text read “NCIM 1196” for “NCIM 902”. In a few lines: (§4)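 MIC by broth dilution in Sabouraud's dextrose broth, only for fungi sensitive in disc diffusion. Two-fold serial dilutions of compounds are made in 1 ml broth per tube, range 3.9 to 1000. Inoculated tubes are incubated at 27 °C for 72 h.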

The subject of experiment [6] is Penicillium chrysogenum. Briefly: Antimicrobial activity against Penicillium chrysogenum NCIM 707 after 72 hrs by serial dilution method. In kind it is functional. Conditions: NCIM 707, 72 h. In a few lines:
as §4

In experiment [7] the test system is Aspergillus parasiticus. Kind of experiment: Antimicrobial activity against Aspergillus parasiticus NCIM 904 at 500 ug/disk after 72 hrs by disk diffusion method. The note with it: NCIM 904, 72 h, read-out: DIZ. In kind it is functional. In a few lines:
as §1

Experiment [8] concerns Staphylococcus. Briefly: Antimicrobial activity against Staphylococcus albus NCIM 2178 at 500 ug/disk after 24 hrs by disk diffusion method. It counts as functional. The note with it: for zone of inhibition at 500 µg/disc: NCIM 2178, 24 h, read-out: DIZ. In a few lines:
(§5)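 Disc diffusion. 100 µl of bacterial suspension at 10⁸ CFU/ml was spread on Mueller–Hinton agar. Discs loaded with test compound dissolved in DMSO were placed on the lawn, with a DMSO-only disc as negative control. Plates were incubated at 37 °C for 24 h, and the inhibition zone diameter was measured.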

Experiment [9] has as its system Salmonella typhimurium. Kind of experiment: Antimicrobial activity against Salmonella Typhimurium NCIM 2501 at 1000 ug/disk after 24 hrs by disk diffusion method. In kind it is functional. The note with it: for zone of inhibition at 1000 µg/disc: Salmonella enterica, NCIM 2501, 24 h, read-out: DIZ. In a few lines: as §5
The subject of experiment [10] is Aspergillus fumigatus. Kind of experiment: Antimicrobial activity against Aspergillus fumigatus NCIM 902 after 72 hrs by serial dilution method. Conditions: NCIM 902, 72 h. In kind it is functional. In a few lines: as §4
The subject of experiment [11] is Bacillus subtilis. Briefly: Antimicrobial activity against Bacillus subtilis NCIM 2063 at 500 ug/disk after 24 hrs by disk diffusion method. In kind it is functional. The note with it: NCIM 2063, 24 h, read-out: DIZ. In a few lines:
as §3

The test system of experiment [12] is Aspergillus niger. Briefly: Antimicrobial activity against Aspergillus niger NCIM 902 at 1000 ug/disk after 72 hrs by disk diffusion method. It counts as functional. The note with it: NCIM 1196, 72 h, in the assay text read “NCIM 1196” for “NCIM 902”, read-out: DIZ. In a few lines: as §1
Experiment [13] concerns Salmonella typhimurium. Briefly: Antimicrobial activity against Salmonella Typhimurium NCIM 2501 at 500 ug/disk after 24 hrs by disk diffusion method. The note with it: for zone of inhibition at 500 µg/disc: Salmonella enterica, NCIM 2501, 24 h, read-out: DIZ. In kind it is functional. In a few lines: as §5
The subject of experiment [14] is Klebsiella aerogenes. Kind of experiment: Antimicrobial activity against Klebsiella aerogenes NCIM 2239 at 500 ug/disk after 24 hrs by disk diffusion method. In kind it is functional. The note with it: for zone of inhibition at 500 µg/disc: NCIM 2239, 24 h, read-out: DIZ. In a few lines: as §3
Experiment [15] deals with Pseudomonas aeruginosa. Briefly: Antimicrobial activity against Pseudomonas aeruginosa NCIM 2200 at 500 ug/disk after 24 hrs by disk diffusion method. It counts as functional. Conditions: for zone of inhibition at 500 µg/disc: NCIM 2200, 24 h, read-out: DIZ. In a few lines: as §5
Experiment [16] concerns Staphylococcus. Kind of experiment: Antimicrobial activity against Staphylococcus albus NCIM 2178 after 24 hrs by serial dilution method. It counts as functional. Conditions: NCIM 2178, 24 h.
Experiment [17] deals with Klebsiella aerogenes. Briefly: Antimicrobial activity against Klebsiella aerogenes NCIM 2239 after 24 hrs by serial dilution method. It counts as functional. The note with it: NCIM 2239, 24 h. In a few lines: as §2
Experiment [18] has as its system Salmonella typhimurium. Kind of experiment: Antimicrobial activity against Salmonella Typhimurium NCIM 2501 after 24 hrs by serial dilution method. It counts as functional, Salmonella enterica subsp. enterica serovar Typhimurium. The note with it: Salmonella enterica, NCIM 2501, 24 h.
Experiment [19] concerns Proteus vulgaris. Kind of experiment: Antimicrobial activity against Proteus vulgaris NCIM 2027 after 24 hrs by serial dilution method. In kind it is functional. Conditions: NCIM 2027, 24 h. In a few lines:
as §2

Experiment [20] has as its system Rhodococcus corynebacterioides. Kind of experiment: Antimicrobial activity against Corynebacterium rubrum NCIM 2252 after 24 hrs by serial dilution method. The note with it: Rhodococcoides corynebacterioides, NCIM 2252, 24 h. It counts as functional. In a few lines: as §2
In experiment [21] the test system is Pseudomonas aeruginosa. Kind of experiment: Antimicrobial activity against Pseudomonas aeruginosa NCIM 2200 after 24 hrs by serial dilution method. It counts as functional. The note with it: NCIM 2200, 24 h. In a few lines: as §2
Experiment [22] concerns Aspergillus niger. Briefly: Antimicrobial activity against Aspergillus niger NCIM 902 at 500 ug/disk after 72 hrs by disk diffusion method. It counts as functional. The note with it: NCIM 1196, 72 h, in the assay text read “NCIM 1196” for “NCIM 902”, read-out: DIZ. In a few lines:
as §1

Experiment [23] has as its system Lipomyces lipofer. Kind of experiment: Antimicrobial activity against Lipomyces lipofer NCIM 3252 after 72 hrs by serial dilution method. It counts as functional. Conditions: NCIM 3252, 72 h. In a few lines: as §4
Where [24] appears, read: Salmonella enterica subsp. enterica serovar Typhimurium.

≈ marks a conversion by molar mass, not a printed value. Calls of active or inactive are those of the source.

What is called MIC is the smallest concentration in the dilution series that meets the test's criterion for growth inhibition. Lower therefore signals inhibition by little substance. With `O=C1CCCC2=C1C(c1ccccc1O)c1ccc3ccccc3c1N2` (stereo not drawn), the zone of inhibition at 500 µg/disc worked out at 8 mm in experiment [1], 8 mm in [4], 9 mm in experiment [7] and 8 mm in experiment [11]. The “diameter of the inhibition zone (DIZ)” value in [2], in [8], in [9] (setting [24]), in experiment [13] (setting [24]), in experiment [14] and in [15] was “inactive” throughout. The MIC in experiment [3] is 125 µg/mL (≈ 366 µM); in [5], 125 µg/mL (≈ 366 µM); in experiment [6] it was 125 µg/mL (≈ 366 µM); in experiment [10], 62.5 µg/mL (≈ 183 µM). Also, the zone of inhibition at 1000 µg/disc in experiment [12] came out at 9 mm.

Regarding `O=C1CCCC2=C1C(c1ccc(O)cc1)c1ccc3ccccc3c1N2` (stereo not drawn), the zone of inhibition at 500 µg/disc stood at 7 mm in experiment [1]; 7 mm in [4]; 12 mm in [7]; 8 mm in [8]; 9 mm in experiment [11]; 9 mm in [22]. In addition, the zone of inhibition at 500 µg/disc in experiment [13], in experiment [14] and in experiment [15] was 7 mm in each case. The MIC in experiment [16] turned out to be 62.5 µg/mL (≈ 183 µM); in experiment [17], 62.5 µg/mL (≈ 183 µM); in experiment [18] it was 125 µg/mL (≈ 366 µM); in experiment [19], 125 µg/mL (≈ 366 µM); in [5] it was 62.5 µg/mL (≈ 183 µM); in experiment [6], 125 µg/mL (≈ 366 µM). Moreover, the minimal inhibitory concentration (MIC) is 125 µg/mL (≈ 366 µM) in experiment [20], 125 µg/mL (≈ 366 µM) in experiment [21] and 62.5 µg/mL (≈ 183 µM) in [23]. In addition, the zone of inhibition at 1000 µg/disc in experiment [9] and in experiment [12] was 9 mm throughout.

`O=C1CCCC2=C1C(c1cccc([N+](=O)[O-])c1)c1ccc3ccccc3c1N2` (stereo not drawn): the zone of inhibition at 500 µg/disc in experiment [1] stood at 8 mm; in experiment [4] it was 9 mm; in [7], 11 mm; in experiment [8] it was 8 mm; in [11], 10 mm; in experiment [22], 7 mm. For the same molecule, the zone of inhibition at 500 µg/disc in experiment [13] and in [14] was 7 mm each time. For the same molecule, the MIC in experiment [16] is 62.5 µg/mL (≈ 169 µM); in experiment [17], 125 µg/mL (≈ 337 µM); in experiment [3], 62.5 µg/mL (≈ 169 µM); in experiment [18], 62.5 µg/mL (≈ 169 µM); in [19], 125 µg/mL (≈ 337 µM); in experiment [5], 125 µg/mL (≈ 337 µM). Moreover, the MIC came out at 125 µg/mL (≈ 337 µM) in experiment [10], 125 µg/mL (≈ 337 µM) in experiment [20] and 62.5 µg/mL (≈ 169 µM) in [23]. In addition, the zone of inhibition at 1000 µg/disc in [9] amounted to 10 mm; in experiment [12] it was 7 mm. Moreover, in experiment [15], the “diameter of the inhibition zone (DIZ)” value was “inactive”.

Turning to `O=C1CCCC2=C1C(c1ccc(Cl)cc1)c1ccc3ccccc3c1N2` (stereo not drawn), the zone of inhibition at 500 µg/disc was determined as 7 mm in experiment [1]; 7 mm in [4]; 10 mm in [7]; 8 mm in [8]; 8 mm in experiment [11]; 8 mm in experiment [22]. In addition, the zone of inhibition at 500 µg/disc in [13] was 9 mm; in experiment [15] it was 7 mm. The minimal inhibitory concentration (MIC) was determined as 62.5 µg/mL (≈ 174 µM) in experiment [16]; 125 µg/mL (≈ 347 µM) in experiment [17]; 15.6 µg/mL (≈ 43.4 µM) in [3]; 62.5 µg/mL (≈ 174 µM) in experiment [18]; 125 µg/mL (≈ 347 µM) in experiment [19]; 62.5 µg/mL (≈ 174 µM) in experiment [5]. In addition, the minimal inhibitory concentration (MIC) is 125 µg/mL (≈ 347 µM) in [6]; 62.5 µg/mL (≈ 174 µM) in experiment [10]; 125 µg/mL (≈ 347 µM) in [20]; 62.5 µg/mL (≈ 174 µM) in experiment [21]; 125 µg/mL (≈ 347 µM) in experiment [23]. Also, the figures for the zone of inhibition at 1000 µg/disc in experiment [9] and in experiment [12] were 11 mm and 8 mm, respectively. For the same molecule, the “diameter of the inhibition zone (DIZ)” value in experiment [14] is “inactive”.

For `CC1(C)CC(=O)C2=C(C1)Nc1c(ccc3ccccc13)C2c1ccc(O)cc1` (stereo not drawn), the zone of inhibition at 500 µg/disc in experiment [1] was determined as 9 mm; in [4], 7 mm; in experiment [7], 12 mm; in [8], 7 mm; in [11], 7 mm; in [22], 8 mm. The zone of inhibition at 500 µg/disc was 9 mm in experiment [13], 9 mm in [14] and 7 mm in experiment [15]. Besides, the MIC in experiment [16] is 125 µg/mL (≈ 338 µM); in experiment [17], 31.2 µg/mL (≈ 84.4 µM); in [3], 31.2 µg/mL (≈ 84.4 µM); in experiment [18] it was 31.2 µg/mL (≈ 84.4 µM); in experiment [19], 125 µg/mL (≈ 338 µM); in experiment [5] it was 62.5 µg/mL (≈ 169 µM). The MIC was 125 µg/mL (≈ 338 µM) in experiment [6], 62.5 µg/mL (≈ 169 µM) in [20], 62.5 µg/mL (≈ 169 µM) in [21] and 62.5 µg/mL (≈ 169 µM) in experiment [23]. Moreover, the zone of inhibition at 1000 µg/disc turned out to be 11 mm in [9] and 10 mm in experiment [12].
